Legend:
Type in all cases: cell-based
[1] = biological target: T1, Paired amphipathic helix protein Sin3a (Homo sapiens) (UniProt Q96ST3); experiment: Induction of SIN3A degradation in human HCT-116 cells assessed as reduction in SIN3A abundance by measuring remaining activity at 1 uM measured after 24 hrs by Western blot analysis (reference value: 100%)
T1 sequence (whole entry): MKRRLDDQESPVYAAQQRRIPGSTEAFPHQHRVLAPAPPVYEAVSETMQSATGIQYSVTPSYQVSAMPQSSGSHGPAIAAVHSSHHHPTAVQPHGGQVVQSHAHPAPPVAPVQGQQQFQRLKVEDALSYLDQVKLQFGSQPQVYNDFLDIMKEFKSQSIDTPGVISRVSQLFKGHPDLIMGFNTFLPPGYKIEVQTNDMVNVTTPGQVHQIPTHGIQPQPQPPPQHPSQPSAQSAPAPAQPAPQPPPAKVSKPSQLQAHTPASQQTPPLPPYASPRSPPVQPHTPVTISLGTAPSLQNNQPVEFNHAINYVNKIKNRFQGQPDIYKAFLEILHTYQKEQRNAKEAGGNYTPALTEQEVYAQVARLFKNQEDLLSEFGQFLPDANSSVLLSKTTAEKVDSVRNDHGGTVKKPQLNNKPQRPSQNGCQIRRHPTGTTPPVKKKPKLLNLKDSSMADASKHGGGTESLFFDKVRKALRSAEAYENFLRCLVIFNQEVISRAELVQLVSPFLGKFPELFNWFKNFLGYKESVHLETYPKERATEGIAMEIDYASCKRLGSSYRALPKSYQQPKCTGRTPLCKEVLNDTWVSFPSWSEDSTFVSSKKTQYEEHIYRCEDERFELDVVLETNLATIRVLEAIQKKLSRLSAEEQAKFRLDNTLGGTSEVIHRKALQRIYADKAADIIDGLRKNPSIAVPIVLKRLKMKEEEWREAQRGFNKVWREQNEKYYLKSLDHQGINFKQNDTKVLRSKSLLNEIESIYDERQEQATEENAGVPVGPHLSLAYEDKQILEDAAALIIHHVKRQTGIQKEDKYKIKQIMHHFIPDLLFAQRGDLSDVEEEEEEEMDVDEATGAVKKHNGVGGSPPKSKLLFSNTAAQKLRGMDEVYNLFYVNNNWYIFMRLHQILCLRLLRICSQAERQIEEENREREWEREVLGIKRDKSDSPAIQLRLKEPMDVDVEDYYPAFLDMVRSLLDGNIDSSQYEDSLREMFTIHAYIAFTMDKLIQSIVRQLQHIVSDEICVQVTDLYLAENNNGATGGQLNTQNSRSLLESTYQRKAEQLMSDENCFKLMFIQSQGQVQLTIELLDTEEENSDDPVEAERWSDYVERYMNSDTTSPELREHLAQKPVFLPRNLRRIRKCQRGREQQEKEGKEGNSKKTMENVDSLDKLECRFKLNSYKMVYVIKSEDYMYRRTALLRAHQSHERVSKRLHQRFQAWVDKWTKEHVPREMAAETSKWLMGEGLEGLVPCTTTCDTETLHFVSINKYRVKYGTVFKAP
Summary of the method: (§1)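 HCT116 cells seeded in six-well plates for 24 h, then exposed 24 h to compound (0.01–10 μM) or DMSO in fresh medium. Lysis in Tris-HCl/NaCl/NP-40/Triton X-100 with protease inhibitor. Bradford-normalised 30 μg protein per lane. Quantitative Western blot used specific HDAC1, HDAC2, HDAC3, LSD1 or Sin3a antibodies with IRDye secondaries. Abundance compared with DMSO, n = 2 replicates.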

[2] = biological target: T2, E3 ubiquitin-protein ligase Mdm2/Histone deacetylase 2 (Homo sapiens) (UniProt Q00987+Q92769); experiment: PROTAC activity at MDM2/HDAC2 in human HCT-116 cells assessed as decrease in HDAC2 abundance by measuring remaining activity at 1 uM measured after 24 hrs by Western blot analysis (reference value: 100%); summary of the method: as §1
T2 sequence (Q00987 whole entry, looked up): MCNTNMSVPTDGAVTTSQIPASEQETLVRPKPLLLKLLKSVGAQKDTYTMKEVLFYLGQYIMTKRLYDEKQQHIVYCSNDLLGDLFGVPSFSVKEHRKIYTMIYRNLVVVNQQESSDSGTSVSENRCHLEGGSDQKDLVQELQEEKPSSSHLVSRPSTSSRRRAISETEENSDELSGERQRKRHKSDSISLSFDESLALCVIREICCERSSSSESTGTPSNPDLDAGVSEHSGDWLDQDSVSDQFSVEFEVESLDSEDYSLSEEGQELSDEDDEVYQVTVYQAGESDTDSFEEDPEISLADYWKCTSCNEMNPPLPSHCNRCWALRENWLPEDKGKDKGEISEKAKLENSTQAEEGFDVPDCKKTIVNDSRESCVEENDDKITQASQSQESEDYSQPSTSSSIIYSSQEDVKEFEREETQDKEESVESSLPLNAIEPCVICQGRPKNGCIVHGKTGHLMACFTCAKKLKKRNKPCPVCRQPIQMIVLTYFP
T2 sequence (Q92769 whole entry, looked up): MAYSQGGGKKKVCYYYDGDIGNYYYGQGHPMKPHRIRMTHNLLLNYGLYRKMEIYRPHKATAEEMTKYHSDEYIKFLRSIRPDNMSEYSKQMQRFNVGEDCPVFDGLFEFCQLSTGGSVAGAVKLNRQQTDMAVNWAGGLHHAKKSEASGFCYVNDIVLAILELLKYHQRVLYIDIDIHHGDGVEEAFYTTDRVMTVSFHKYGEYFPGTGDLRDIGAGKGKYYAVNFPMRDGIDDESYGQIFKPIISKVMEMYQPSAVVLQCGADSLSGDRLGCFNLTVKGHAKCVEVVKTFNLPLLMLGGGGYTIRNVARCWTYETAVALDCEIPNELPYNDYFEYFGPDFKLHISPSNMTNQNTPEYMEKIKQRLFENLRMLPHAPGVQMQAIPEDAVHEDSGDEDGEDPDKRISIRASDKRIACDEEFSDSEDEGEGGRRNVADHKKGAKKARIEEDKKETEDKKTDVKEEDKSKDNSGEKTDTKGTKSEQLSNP

[3] = biological target: E3 ubiquitin-protein ligase Mdm2/Histone deacetylase 1 (Homo sapiens) (UniProt Q00987+Q13547); experiment: PROTAC activity at MDM2/HDAC1 in human HCT-116 cells assessed as decrease in HDAC1 abundance by measuring remaining activity at 0.1 uM measured after 24 hrs by Western blot analysis (reference value: 100%); summary of the method: as §1
Sequence of E3 ubiquitin-protein ligase Mdm2/Histone deacetylase 1 (Homo sapiens) (Q00987 whole entry, looked up): as the sequence (Q00987 whole entry, looked up) above
Sequence of E3 ubiquitin-protein ligase Mdm2/Histone deacetylase 1 (Homo sapiens) (Q13547 whole entry, looked up): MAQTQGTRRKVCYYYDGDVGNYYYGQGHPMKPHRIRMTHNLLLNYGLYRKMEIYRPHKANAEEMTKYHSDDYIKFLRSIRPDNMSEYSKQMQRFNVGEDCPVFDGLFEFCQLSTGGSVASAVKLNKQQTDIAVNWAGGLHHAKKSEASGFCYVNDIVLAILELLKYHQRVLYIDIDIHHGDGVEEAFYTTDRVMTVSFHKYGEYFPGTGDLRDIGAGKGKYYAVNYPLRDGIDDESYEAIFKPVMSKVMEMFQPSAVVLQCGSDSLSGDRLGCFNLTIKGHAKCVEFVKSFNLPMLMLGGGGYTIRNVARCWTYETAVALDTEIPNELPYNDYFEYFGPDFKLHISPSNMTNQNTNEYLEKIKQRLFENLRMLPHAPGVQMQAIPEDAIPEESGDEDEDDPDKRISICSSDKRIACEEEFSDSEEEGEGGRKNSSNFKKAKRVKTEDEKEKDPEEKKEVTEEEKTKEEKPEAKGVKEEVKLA

[4] = biological target: T2, E3 ubiquitin-protein ligase Mdm2/Histone deacetylase 2 (Homo sapiens); experiment: PROTAC activity at MDM2/HDAC2 in human HCT-116 cells assessed as decrease in HDAC2 abundance by measuring remaining activity at 5 uM measured after 24 hrs by Western blot analysis (reference value: 100%); summary of the method: as §1
[5] = biological target: T1, Paired amphipathic helix protein Sin3a (Homo sapiens); experiment: Induction of SIN3A degradation in human HCT-116 cells assessed as reduction in SIN3A abundance by measuring remaining activity at 0.5 uM measured after 24 hrs by Western blot analysis (reference value: 100%); summary of the method: as §1
[6] = biological target: T2, E3 ubiquitin-protein ligase Mdm2/Histone deacetylase 2 (Homo sapiens); experiment: PROTAC activity at MDM2/HDAC2 in human HCT-116 cells assessed as decrease in HDAC2 abundance by measuring remaining activity at 2.5 uM measured after 24 hrs by Western blot analysis (reference value: 100%); summary of the method: as §1
[7] = biological target: T1, Paired amphipathic helix protein Sin3a (Homo sapiens); experiment: Induction of SIN3A degradation in human HCT-116 cells assessed as reduction in SIN3A abundance by measuring remaining activity at 2.5 uM measured after 24 hrs by Western blot analysis (reference value: 100%); summary of the method: as §1
[8] = biological target: T2, E3 ubiquitin-protein ligase Mdm2/Histone deacetylase 2 (Homo sapiens); experiment: PROTAC activity at MDM2/HDAC2 in human HCT-116 cells assessed as decrease in HDAC2 abundance by measuring remaining activity at 0.5 uM measured after 24 hrs by Western blot analysis (reference value: 100%); summary of the method: as §1
[9] = biological target: T1, Paired amphipathic helix protein Sin3a (Homo sapiens); experiment: Induction of SIN3A degradation in human HCT-116 cells assessed as reduction in SIN3A abundance by measuring remaining activity at 0.025 uM measured after 24 hrs by Western blot analysis (reference value: 100%); summary of the method: as §1
[10] = biological target: Lysine-specific histone demethylase 1A (Homo sapiens) (UniProt O60341); experiment: Induction of LSD1 degradation in human HCT-116 cells assessed as reduction in LSD1 abundance by measuring remaining activity at 0.05 uM measured after 24 hrs by Western blot analysis (reference value: 100%); summary of the method: as §1
[11] = biological target: T2, E3 ubiquitin-protein ligase Mdm2/Histone deacetylase 2 (Homo sapiens); experiment: PROTAC activity at MDM2/HDAC2 in human HCT-116 cells assessed as decrease in HDAC2 abundance by measuring remaining activity at 0.05 uM measured after 24 hrs by Western blot analysis (reference value: 100%); summary of the method: as §1
[12] = biological target: T2, E3 ubiquitin-protein ligase Mdm2/Histone deacetylase 2 (Homo sapiens); experiment: PROTAC activity at MDM2/HDAC2 in human HCT-116 cells assessed as decrease in HDAC2 abundance by measuring remaining activity at 0.025 uM measured after 24 hrs by Western blot analysis (reference value: 100%); summary of the method: as §1
[13] = biological target: T1, Paired amphipathic helix protein Sin3a (Homo sapiens); experiment: Induction of SIN3A degradation in human HCT-116 cells assessed as reduction in SIN3A abundance by measuring remaining activity at 0.25 uM measured after 24 hrs by Western blot analysis (reference value: 100%); summary of the method: as §1
[14] = biological target: T2, E3 ubiquitin-protein ligase Mdm2/Histone deacetylase 2 (Homo sapiens); experiment: PROTAC activity at MDM2/HDAC2 in human HCT-116 cells assessed as induction of HDAC2 degradation by Western blot analysis; details: dose 0.01-10 µM

Activity [1]: 70% | Activity [2]: 69% | Activity [3]: 84% | Activity [4]: 69% | Activity [5]: 79% | Activity [6]: 72% | Activity [7]: 57% | Activity [8]: 89% | Activity [9]: 100% | Activity [10]: 95% | Activity [11]: 90% | Activity [12]: 96% | Activity [13]: 92% | Activity [14]: Dose-Dependent Effect
Compound: COc1cc(C(=O)NCCOCCOCCOCCOCCC(=O)Nc2ccc(C(=O)Nc3ccccc3N)cc2)ccc1NC(=O)[C@@H]1N[C@@H](CC(C)(C)C)[C@](C#N)(c2ccc(Cl)cc2F)[C@H]1c1cccc(Cl)c1F
